Screening results as filed in PubChem BioAssay.
Compounds with a hit are over-represented: about 2.9% of the library has one in this group of screens.
MEKK2mut PB1 HTS: signal of MEK5 binding to mutant human MEKK2 PB1 domain; 290,000 compounds, 0.35% hits; bead flow cytometry, Alexa488-MEK5 binding to MEKK2 mutant; percent response, % at 10 µM; in the data active means percent response above about 24%, passing the limit was not always enough
MEKK3 PB1 HTS: modulators (inhibitors or enhancers) of MEK5 binding to human MEKK3 PB1 domain; Q99759; bead-based flow cytometry, Alexa488-MEK5 binding to MEKK3; actives lie on both sides; 0 = blocked by unlabeled MEK5, 100 = vehicle; binding response (% of control), % at 10 µM; 290,000 compounds, 1.4% hits; AID 1529;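 active means binding response more than 3 SD above or below the average of its plate-row segment, actives on both sides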;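 further: Alexa488 bead fluorescence after subtracting the streptavidin-only scavenger bead signal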
MEKK2wt PB1 HTS: raises or lowers MEK5 binding to wildtype human MEKK2 PB1 domain | bead flow cytometry, Alexa488-MEK5 binding to MEKK2 WT; actives lie on both sides | binding response (% of control), % at 10 µM | 290,000 compounds, 1.1% hits | AID 1531; in the data active means binding response below about 67% or above about 130%
Apaf-1 inh: blocks human Apaf-1 apoptosome activity; AID 489030; O14727; inhibition, % at 20 µM; reconstituted apoptosome caspase-3 activity, DEVD-Rh110 fluorescence; 330,000 compounds, 0.71% hits; active means inhibition of at least 40% at 20 µM
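System: reconstituted apoptosome with Apaf-1, cytochrome c, caspase-9, procaspase-3, dATP; Signal: Rh110 fluorescence intensity; Schedule: 30 min compound preincubation, 50 min activation, room temperature; Reagent: cytochrome c trigger plus (Z-DEVD)2-Rh110 caspase-3 substrate.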
UBC13 polyUb: inhibitors of human UBC13 polyubiquitin chain formation; P61088; TR-FRET; inhibition, % at 20 µM; 330,000 compounds, 0.47% hits; AID 485273; in the data active means inhibition above about 45%, passing the limit was not always enough
Target sequence (P61088 whole entry, looked up): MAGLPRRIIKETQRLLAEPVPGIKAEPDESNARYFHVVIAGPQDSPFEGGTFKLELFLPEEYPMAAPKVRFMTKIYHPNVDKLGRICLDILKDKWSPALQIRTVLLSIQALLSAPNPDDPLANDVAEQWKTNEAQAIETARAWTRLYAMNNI
MEKK2wt confirm: raises or lowers MEK5 binding to wildtype human MEKK2, retest. binding response (% of control), % at 10 µM. shares compounds with MEKK3 PB1 HTS. bead flow cytometry, Alexa488-MEK5 binding to MEKK2 WT; actives lie on both sides. 5,900 compounds, 2.4% hits; in the data active means binding response below about 16% or above about 210%; inactive means in between
MEKK2mut-MEK5: signal of MEK5 binding to mutant human MEKK2, retest. shares compounds with MEKK3 PB1 HTS. bead flow cytometry, Alexa488-MEK5 binding to MEKK2 mutant. percent response, % at 10 µM. 5,900 compounds, 2% hits. AID 1893; in the data active means percent response mostly above about 71%, no sharp cut-off; inactive means mostly below about 38%;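 further: higher means compound restores mutant binding toward wildtype level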
MEKK3 confirm: MEKK3-MEK5 PB1 inhibition, single concentration confirmation; shares compounds with MEKK3 PB1 HTS; bead flow cytometry, Alexa488-MEK5 binding to MEKK3; stronger effect = lower value; binding response (% of control), % at 10 µM; 5,900 compounds, 1.8% hits;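 active means binding response below 72% of control, or above a set upper limit, though filed actives all read lower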
Numbers stand for hits; - = inactive; . = no result given; [ ] = dose if it differs, or a comment.

SMILES | MEKK2mut PB1 HTS | MEKK3 PB1 HTS | MEKK2wt PB1 HTS | Apaf-1 inh | UBC13 polyUb | MEKK2wt confirm | MEKK2mut-MEK5 | MEKK3 confirm
CC(C)N(C(=O)[C@H]1C[C@H](CC(=O)NCC23CC4CC(CC(C4)C2)C3)C(=O)N2CCc3c([nH]c4cc(CCC(=O)N(C)C)ccc34)[C@]12C)C(C)C | . | . | . | - | . | . | . | .
Fc1ccc(-c2n[nH]c(=S)n2-c2ccc3c(c2)OCCO3)cc1 | - | - | - | - | - | . | . | .
CC(C)(C)S(=O)(=O)c1cnc(-c2cnccn2)nc1N | - | 134.0 | - | - | - | - | - | -
CCOc1ccc(S(=O)(=O)N2CCCC(C(=O)NCC3CCCO3)C2)cc1 (centres undefined) | - | - | - | - | - | . | . | .
CCN=C1NN=C(c2cc(C)n(CCc3ccccc3)c2C)CS1 | - | - | - | . | . | . | . | .
COC(=O)c1cc(Br)ccc1OC(=O)c1cccnc1 | - | 0.0[inhibitor] | 0.0[inhibitor] | - | - | - | - | -
Cc1nc2ccccc2c(=O)n1/N=C/c1ccc(O)cc1O | - | - | - | - | - | . | . | .
COc1ccc(N2C(=O)c3cccc4cc(Br)cc(c34)C2=O)cc1 | - | 73.0[inhibitor] | - | - | - | - | - | -
Cc1ccccc1-c1nc(-c2ccc(NC(=O)c3ccc4c(c3)OCO4)cc2)no1 | - | - | - | - | - | . | . | .
Cc1ccc(N(C(=O)c2cc3ccccc3oc2=O)C2C=CS(=O)(=O)C2)cc1 (centres undefined) | - | - | - | - | - | . | . | .
Cc1cc(C)cc(N(C(=O)c2cc3ccccc3oc2=O)C2C=CS(=O)(=O)C2)c1 (centres undefined) | - | 141.0 | - | - | - | - | - | -
Cc1cc(C2=NNC(=NCCc3ccccc3)SC2)c(C)n1CC1CCCO1 (centres undefined) | - | - | 150 | - | - | - | - | -
CCN(CC)CCN(C(=O)c1ccc2c(c1)CCCC2)c1nc2ccc(F)cc2s1 | - | - | 154.0 | - | - | - | - | -
CN(C(=O)CSC1=Nc2ccccc2C2=NC(c3ccccc3)C(=O)N12)C1CCCCC1 (centres undefined) | - | - | - | - | - | . | . | .
COc1ccc(C)cc1N(CC(=O)N1CCc2ccccc2C1)S(C)(=O)=O | - | - | - | - | - | . | . | .
Fc1cccc(Cl)c1Cn1nnc2c(NCc3ccncc3)ncnc21 | 63 | - | - | - | - | - | - | -
COc1cc(/C=N\NC(=O)CNC(=O)C2COc3ccccc3O2)ccc1O (centres undefined) | - | 134.0 | 170.0 | - | - | - | - | -
Cc1c2ccccc2nc2c(F)c(N(C)C)c(F)c(F)c12 | - | 145 | - | - | - | - | - | -
COc1ccc(S(=O)(=O)c2ccc(O)cc2)cc1 | - | - | - | - | - | . | . | .
CN(C)CCCN(C(=O)c1ccc(S(=O)(=O)N(C)C)cc1)c1nc2cc3c(cc2s1)OCO3 | - | - | - | - | - | . | . | .
Cc1ccc(N(CC(N)=O)C2SC(=O)N(C)C2=O)cc1 (centres undefined) | - | 126 | - | - | - | - | - | -
COC(=O)/C=C1\SC(N2CCOCC2)=C(c2ccc(OC)cc2)C1=O | - | - | - | - | - | . | . | .
Cc1c(Cl)c([N+](=O)[O-])nn1CCCC(=O)N(Cc1ccccc1)Cc1ccccc1 | - | 141.0 | - | - | - | - | - | -
CC(C)Cc1nnc(NC(=O)CCc2c[nH]c3ccccc23)s1 | - | - | - | - | - | . | . | .
CSc1ccccc1NC(=O)CN(C)CC(=O)Nc1cc(C)ccc1C | - | 68.0[inhibitor] | - | - | - | - | - | -
SMILES | MEKK2mut PB1 HTS | MEKK3 PB1 HTS | MEKK2wt PB1 HTS | Apaf-1 inh | UBC13 polyUb | MEKK2wt confirm | MEKK2mut-MEK5 | MEKK3 confirm
O=S(=O)(O)c1cc(O)c2c(O)c(N=Nc3cc(Cl)ccc3O)c(S(=O)(=O)O)cc2c1 | - | - | - | - | - | . | . | .
COc1cccc(OC)c1-c1nn2c(-c3ccco3)nnc2s1 | - | 129 | - | - | - | - | - | -
COC(=O)c1ccc2c(=O)n(CCCCCC(=O)NCc3ccccc3)c(=O)[nH]c2c1 | - | - | - | - | - | . | . | .
O=C(/C=C/Nc1ccc(Cc2ccc(N/C=C/C(=O)C(F)(F)F)cc2)cc1)C(F)(F)F | - | 134.0 | - | - | - | - | - | -
COc1ccc(Cl)cc1NC(=S)N1CCC(c2ccc(C)cc2)C1 (centres undefined) | - | - | - | - | - | . | . | .
COc1ccc(C(=O)Nc2ccc(NC(=O)c3cccs3)c(OC)c2)cc1Cl | - | - | - | - | - | . | . | .
COc1cccc2c1C(=O)c1c(O)c3c(c(O)c1C2=O)C[C@@](O)(C(C)=O)C[C@@H]3O[C@H]1C[C@H](N)[C@H](O)[C@H](C)O1 | - | - | - | . | . | . | . | .
O=C(Nc1nc(-c2ccc(Cl)cc2Cl)cs1)c1ccc(OCC2CCCO2)cc1 (centres undefined) | - | - | - | - | - | . | . | .
COc1cccc(-c2nnc(-c3ccc(C(F)(F)F)cc3)o2)c1 | - | - | - | - | - | . | . | .
Nc1nc(Nc2cccc(Cl)c2)n[nH]1 | - | - | - | - | - | . | . | .
CCN(CC)CCNC(C(=O)Nc1cc(C(F)(F)F)ccc1Cl)c1ccccc1 (centres undefined) | - | 143.0 | - | - | - | - | - | -
OCCCCNCc1ccc(OCc2ccc(Cl)cc2Cl)cc1 | 34 | - | 169 | - | - | - | 75 | -
COc1ccc2c(c1)C(=O)OC2CC(=O)O (centres undefined) | - | 9.0[inhibitor] | 14.0[inhibitor] | - | - | - | - | -
CC(=O)Nc1ccc(-c2cc(C(=O)O)c3ccccc3n2)cc1 | - | 58[inhibitor] | 61[inhibitor] | - | - | - | - | -
CCc1nnc(NC(=O)Cc2c[nH]c3ccccc23)s1 | - | 138.0 | - | - | - | - | - | -
O=C(O)c1cccc(-n2c(-c3cnccn3)n[nH]c2=S)c1 | - | - | - | - | - | . | . | .
Cc1sc2nc(CN3CCC(C)CC3)nc(Cl)c2c1C | - | 161.0 | - | - | - | - | - | -
COc1cc(OC)cc(C(=O)N2CCC(C(=O)Nc3ccc4c(c3)OCCO4)CC2)c1 | - | 146.0 | - | - | - | - | - | -
O=C(CCc1[nH]c2ccccc2c1Sc1ccccc1)NCCO | - | 67[inhibitor] | - | - | - | - | - | -
